Measured values taken from ChEMBL document CHEMBL2176944, “2-(3-Oxo-1,3-diphenylpropyl)malonic acids as potent allosteric ligands of the PIF pocket of phosphoinositide-dependent kinase-1: development and prodrug concept” (J Med Chem, 2012).
Calls of active or inactive are those of the source. No cut-off for these calls is given here.

Columns and labels:
[1] = biological target: T1, 3-phosphoinositide-dependent protein kinase 1 (Homo sapiens) (UniProt O15530); experiment: Activation of PDK1 in IGF-I-stimulated HEK293 cells assessed as decrease of phosphorylation of PKB T-loop at 50 uM after 2 hrs by Western blot analysis; format: cell-based
T1 sequence (whole entry): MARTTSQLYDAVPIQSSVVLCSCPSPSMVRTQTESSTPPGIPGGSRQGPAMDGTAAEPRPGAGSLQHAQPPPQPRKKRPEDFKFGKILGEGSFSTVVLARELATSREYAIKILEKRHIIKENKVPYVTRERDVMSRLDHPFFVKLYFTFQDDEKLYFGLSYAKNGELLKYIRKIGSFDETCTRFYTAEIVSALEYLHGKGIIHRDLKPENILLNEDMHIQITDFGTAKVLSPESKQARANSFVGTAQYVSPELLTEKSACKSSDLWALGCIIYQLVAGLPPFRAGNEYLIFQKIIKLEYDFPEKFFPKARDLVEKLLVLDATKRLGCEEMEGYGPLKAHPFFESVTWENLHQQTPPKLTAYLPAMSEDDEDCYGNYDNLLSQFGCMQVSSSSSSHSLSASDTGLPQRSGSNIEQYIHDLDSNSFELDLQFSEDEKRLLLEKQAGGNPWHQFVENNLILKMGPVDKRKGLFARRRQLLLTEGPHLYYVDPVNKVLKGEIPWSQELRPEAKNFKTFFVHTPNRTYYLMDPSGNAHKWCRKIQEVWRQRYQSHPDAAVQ
How it was run: (§1)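 HEK293 cells in DMEM with 10% FBS were serum-starved 24 h, then given 50 μM compound or DMSO for 2 h and stimulated with IGF-I (10 ng/mL) for 20 min. For S6K and PKCζ, cells were first transiently transfected with GST-fusions of full-length S6K[T412E] and PKCζ (PEI). These proteins were pulled down on glutathione sepharose and immunoblotted for activation-loop phosphorylation (S6K Thr229, PKCζ Thr410), normalized to anti-GST. For PKB, untransfected cell lysates were immunoblotted with phospho-specific antibodies.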

[2] = biological target: T1, 3-phosphoinositide-dependent protein kinase 1 (Homo sapiens); experiment: Activation of PDK1 in IGF-I-stimulated HEK293 cells assessed as decrease of phosphorylation of PKCzeta at Thr410 at 50 uM after 2 hrs by Western blot analysis; format: cell-based; how it was run: as §1
[3] = biological target: T1, 3-phosphoinositide-dependent protein kinase 1 (Homo sapiens); experiment: Activation of PDK1 in IGF-I-stimulated HEK293 cells assessed as decrease of phosphorylation of S6K activation loop at 50 uM after 2 hrs by Western blot analysis; format: cell-based; how it was run: as §1
L6 [4] = experiment: Prodrug conversion in rat L6 cells assessed as production of 2-(3-Oxo-1-phenyl-3-(4-(trifluoromethyl)phenyl)propyl)malonic acid level in cytoplasm at 20 uM […] by HPLC analysis; format: ADME, cell-based; conditions: l6, 20 µM
L6 [5] = experiment: Prodrug conversion in rat L6 cells assessed as production of 2-(3-Oxo-1-phenyl-3-(4-(trifluoromethyl)phenyl)propyl)malonic acid level at 20 uM after 1 hr by mass spectroscopy analysis; format: ADME, cell-based; conditions: l6, 1 h
How it was run: (§2)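 Confluent rat L6 cells in serum-free DMEM were exposed to 20 μM ester prodrug for 5–90 min. Cells were then washed with cold PBS, trypsinized and counted. Carbamazepine was added as internal standard, and samples were acidified with HCl and extracted with ethyl acetate. Prodrug and free dicarboxylic acid were quantified by HPLC-MS/MS on a C18 column with TFA-containing gradients. DMSO-treated cells served as control.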

L6 [6] = experiment: Prodrug conversion in rat L6 cells assessed as prodrug degradation at 20 uM after 1 hr by mass spectroscopy analysis; format: ADME, cell-based; conditions: l6, 1 h
L6 [7] = experiment: Prodrug conversion in rat L6 cells assessed as reduction half life of prodrug at 20 uM […] by mass spectroscopy analysis; format: ADME, cell-based; conditions: l6, 20 µM
L6 [8] = experiment: Prodrug conversion in rat L6 cells assessed as production of 2-(3-Oxo-1-phenyl-3-(4-(trifluoromethyl)phenyl)propyl)malonic acid level in cytoplasm at 20 uM […] by mass spectroscopy analysis relative to control; format: ADME, cell-based; conditions: l6, 20 µM
L6 [9] = experiment: Cellular uptake in rat L6 cells at 20 uM after 5 mins by mass spectroscopy analysis; format: ADME, cell-based; conditions: l6, 5 min; how it was run: as §2
[10] = Hydrolysis half life of the compound; format: physicochemical
How it was run: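 Chemical stability of the ester prodrug was measured in cell-free medium at 37 °C, giving the half-life of spontaneous hydrolysis.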

- Activity [1]: inactive
- Activity [2]: inactive
- Activity [3]: Active
- Drug metabolism (L6 [4]): Active
- Drug metabolism (L6 [5]): 80 µM
- Drug metabolism (L6 [6]): > 90%
- t1/2 (L6 [7]): 4.3 min
- fold change (FC) (L6 [8]): 67
- Drug uptake (L6 [9]): Active
- half-life [10]: 4.8 h
SMILES: CC(=O)OCOC(=O)C(C(=O)OCOC(C)=O)C(CC(=O)c1ccc(C(F)(F)F)cc1)c1ccccc1 (stereo not given)
